Test results taken from ChEMBL document CHEMBL4823323, “Monocyclic Nitro-heteroaryl Nitrones with Dual Mechanism of Activation: Synthesis and Antileishmanial Activity” (ACS Med Chem Lett, 2021).
Calls of active or inactive are those of the source. The calls are words filed in the database; no cut-off is given here.

Columns and labels:
Leishmania donovani [1] = assay: Antileishmanial activity against wild type Leishmania donovani promastigotes incubated for 72 hrs by resazurin dye based assay; format: functional, organism-based
Method in brief: (§1)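 IC50 is the mean ± standard error of three independent experiments, each run in triplicate.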

Leishmania amazonensis [2] = assay: Induction of ROS production in Leishmania amazonensis promastigotes measured by H2DCFDA probe based fluorescence analysis; format: functional; conditions: time hrs <=4
Method in brief: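 L. amazonensis promastigotes exposed to compounds at concentrations based on the anti-promastigote EC50, with ROS followed kinetically over 4 h using H2DCFDA fluorescence; means ± SD, n=3.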

Leishmania amazonensis [3] = assay: Antileishmanial activity against Leishmania amazonensis MHOM/BR/77/LTB 0016 promastigotes assessed as inhibition of parasite growth incubated for 72 hrs by resazurin dye based assay; format: functional, organism-based; conditions: MHOM/BR/77/LTB 0016, 72 h
Method in brief: (§2)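 Values are averages of three independent experiments run in triplicate ± standard error.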

Leishmania donovani [4] = assay: Antileishmanial activity against Leishmania donovani LdBOB derived from MHOM/SD/62/1 S-CL2D promastigotes overexpressing NTR1 incubated for 72 hrs by resazurin dye based assay; format: functional, organism-based; method in brief: as §1
Leishmania donovani [5] = assay: Selectivity index, ratio of IC50 for antileishmanial activity against wild type Leishmania donovani promastigotes to IC50 for antileishmanial activity against Leishmania donovani LdBOB derived from MHOM/SD/62/1 S-CL2D promastigotes overexpressing NTR2; format: functional
Leishmania donovani [6] = assay: Selectivity index, ratio of IC50 for antileishmanial activity against wild type Leishmania donovani promastigotes to IC50 for antileishmanial activity against Leishmania donovani LdBOB derived from MHOM/SD/62/1 S-CL2D promastigotes overexpressing NTR1; format: functional
Peritoneal macrophage = assay: Induction of ROS production in mouse peritoneal macrophages at EC50 concentration measured upto 4 hrs by H2DCFDA probe based fluorescence analysis; format: functional, cell-based; conditions: time hrs <=4
Method in brief: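 Murine peritoneal macrophages incubated 4 h with 0.5×, 1× and 2× EC50 of compounds (concentrations taken from the anti-promastigote assay); ROS quantified with H2DCFDA; means ± SD, n=3.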

Leishmania donovani [7] = assay: Antileishmanial activity against Leishmania donovani LdBOB derived from MHOM/SD/62/1 S-CL2D promastigotes overexpressing NTR2 incubated for 72 hrs by resazurin dye based assay; format: functional, organism-based; method in brief: as §1
Leishmania amazonensis [8] = assay: Antileishmanial activity against intracellular Leishmania amazonensis MHOM/BR/77/LTB 0016 amastigotes infected in BALB/c mouse peritoneal macrophage assessed as reduced parasite growth incubated for 72 hrs by PANOTIC staining based assay; format: functional, organism-based; conditions: MHOM/BR/77/LTB 0016, Peritoneal macrophage; method in brief: as §2
[9] = Electrochemical behavior of the compound in aprotic medium assessed as redox potential using glassy carbon electrode by cyclic voltammetry analysis; format: physicochemical
Leishmania infantum [10] = assay: Antileishmanial activity against Leishmania infantum MHOM/MA/67/ITMAP-263 promastigotes assessed as inhibition of parasite growth incubated for 72 hrs by resazurin dye based assay; format: functional, organism-based; conditions: MHOM/MA/67/ITMAP-263, 72 h; method in brief: as §2
[11] = (§3) Selectivity index, ratio of CC50 for cytotoxicity against BALB/c mouse peritoneal macrophages assessed as reduction in cell viability incubated for 72 hrs by resazurin dye based fluorescence assay to IC50 for antileishmanial activity against intracellular Leishmania amazonensis MHOM/BR/77/LTB 0016 amastigotes infected in BALB/c mouse peritoneal macrophage; format: toxicity; conditions: read-out: Selectivity Index
Method in brief: (§4)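 CC50 values are means of three independent experiments, each in triplicate, ± standard error; selectivity index taken as macrophage CC50 divided by intracellular amastigote EC50.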

[12] = Cytotoxicity against BALB/c mouse peritoneal macrophages assessed as reduction in cell viability incubated for 72 hrs by resazurin dye based fluorescence assay; design: species or system Peritoneal macrophage; method in brief: as §4
Leishmania infantum [13] = assay: Antileishmanial activity against intracellular Leishmania infantum MHOM/MA/67/ITMAP-263 amastigotes infected in BALB/c mouse peritoneal macrophage assessed as reduced parasite growth incubated for 72 hrs by PANOTIC staining based assay; format: functional, organism-based; conditions: MHOM/MA/67/ITMAP-263, Peritoneal macrophage; method in brief: as §2
[14] = as §3, with “infantum MHOM/MA/67/ITMAP-263” for “amazonensis MHOM/BR/77/LTB 0016”; format: toxicity; conditions: read-out: Selectivity Index; method in brief: as §4
Leishmania infantum [15] = assay: Antileishmanial activity in Leishmania infantum promastigotes intraperitoneally infected in BALB/c mouse assessed as reduced parasite load in spleen at 100 mg/kg, po twice a day followed by omeprazole administration 1 hr prior to test compound administration for 5 consecutive days relative to control; format: functional; design: scale not given: the % may be the effect or the level left; conditions: time 5 day
Method in brief: (§5)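 BALB/c mice (n=5) infected intraperitoneally with 1 × 10^8 L. infantum promastigotes; treatment began seven days post-infection. Oral omeprazole 10mg given 1 h before each oral dose of test compound (25, 50, 100 mg/kg) every 12 h for five consecutive days. Controls received vehicle or miltefosine 22mg/kg twice daily. Spleen and liver parasite load estimated by limiting dilution.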

[16] = Metabolic stability in human liver S9 fraction assessed as drug recovery at pH 7.4 in the presence of NADPH cofactor measured upto 60 mins by LC/MS/MS analysis; format: ADME, subcellular; conditions: s9, pH 7.4, 1 h
Leishmania infantum [17] = assay: Antileishmanial activity in Leishmania infantum promastigotes intraperitoneally infected in BALB/c mouse assessed as reduced parasite load in spleen at 50 mg/kg, po twice a day followed by omeprazole administration 1 hr prior to test compound administration for 5 consecutive days relative to control; format: functional; design: scale not given: the % may be the effect or the level left; conditions: time 5 day; method in brief: as §5
[18] = Chemical stability of the compound assessed as degradation product at pH 7 measured after 240 mins; format: physicochemical; conditions: buffer, pH 7, 4 h
[19] = Aqueous solubility of the compound at pH 7.4 measured after 24 hrs by UHPLC-HRMS analysis; format: physicochemical; conditions: buffer
[20] = Chemical stability of the compound assessed as degradation product at pH 2 measured after 240 mins; format: physicochemical; conditions: buffer, pH 2, 4 h
Leishmania infantum [21] = assay: Antileishmanial activity in Leishmania infantum promastigotes intraperitoneally infected in BALB/c mouse assessed as reduced parasite load in liver at 25 to 100 mg/kg, po twice a day followed by omeprazole administration 1 hr prior to test compound administration for 5 consecutive days relative to control; format: functional; design: scale not given: the % may be the effect or the level left; conditions: dose 25-100 mg/kg, time 5 day; method in brief: as §5
[22] = Stability in pooled mouse plasma at pH 7.4 assessed as parent compound remaining incubated for 240 mins by LC/MS/MS analysis; format: ADME, cell-free; conditions: pH 7.4, 4 h

Compound	IC50 (Leishmania donovani [1]) [µM]	IC50 (Leishmania amazonensis [3]) [µM]	IC50 (Leishmania donovani [4]) [µM]	Ratio IC50 (Leishmania donovani [5])	Ratio IC50 (Leishmania donovani [6])	IC50 (Leishmania donovani [7]) [µM]	IC50 (Leishmania amazonensis [8]) [µM]	Activity [9] [V]	IC50 (Leishmania infantum [10]) [µM]	selectivity ratio at 72 h [11]	CC50 at 72 h [12] [µM]	also measured
C/[N+]([O-])=C/c1ccc([N+](=O)[O-])s1	1.12	9.72	0.24	4.5	4.6	0.25	3.81	-0.61	3.45	6	24.2	Activity (Leishmania amazonensis [2]): inactive; Activity (Peritoneal macrophage): inactive
O=[N+]([O-])c1ccc(/C=[N+](\[O-])Cc2ccccc2)s1	0.41	1.5	0.3	0.53	1.3	0.76	5.42	–	1.51	3.4	18.5	IC50 (Leishmania infantum [13]): 7.18 µM; selectivity ratio at 72 h [14]: 2.6
O=Cc1ccc([N+](=O)[O-])cc1	–	> 100	–	–	–	–	–	-0.58	> 100	–	–	–
O=Cc1ccc([N+](=O)[O-])o1	–	25.2	–	–	–	–	> 57.9	-0.38	25.7	< 0.5	27.8	–
O=[N+]([O-])c1ccc(/C=[N+](\[O-])Cc2ccccc2)o1	0.99	0.21	1.22	0.74	0.81	1.33	2.04	–	0.22	15.6	31.9	IC50 (Leishmania infantum [13]): 4.49 µM; selectivity ratio at 72 h [14]: 5.7
CC(C)(C)/[N+]([O-])=C/c1ccc([N+](=O)[O-])o1	0.87	1.99	0.05	21	17	0.04	2.76	-0.67	0.36	39	108	Activity (Leishmania amazonensis [2]): inactive; IC50 (Leishmania infantum [13]): 0.019 µM; Activity (Peritoneal macrophage): inactive; selectivity ratio at 72 h [14]: 5670
C/[N+]([O-])=C/c1ccco1	–	> 100	–	–	–	–	–	–	> 100	–	> 100	–
O=Cc1ccc([N+](=O)[O-])s1	–	5.11	–	–	–	–	> 11.5	–	1.39	< 0.5	6.25	–
O=Cc1cccs1 [2-THIOPHENENECARBOXALDEHYDE]	–	> 100	–	–	–	–	–	–	> 100	–	–	–
C/[N+]([O-])=C\c1ccc([N+](=O)[O-])cc1	–	> 100	–	–	–	–	–	-0.68	> 100	–	> 100	–
CC1CS(=O)(=O)CCN1/N=C/c1ccc([N+](=O)[O-])o1 (configuration not stated) [NIFURTIMOX]	1.89	–	0.11	–	17	–	–	–	–	–	–	–
C/[N+]([O-])=C/c1ccc([N+](=O)[O-])o1	1.16	9.37	0.03	6.1	38	0.19	1.07	-0.62	0.88	47	49.9	Activity (Leishmania amazonensis [2]): inactive; Activity (Leishmania infantum [15]): 95%; Stabilty [16]: Stable; Activity (Leishmania infantum [17]): 76.6%; Drug degradation [18]: > 25%; solubility at 24 h [19]: > 10 µM; Drug degradation [20]: 40%; Activity (Leishmania infantum [21]): >75%; IC50 (Leishmania infantum [13]): 0.17 µM; Activity (Peritoneal macrophage): inactive; selectivity ratio at 72 h [14]: 295; Stabilty [22]: Stable
O=Cc1ccco1 [FURFURAL]	–	> 100	–	–	–	–	–	–	> 100	–	–	–
CC(C)(C)/[N+]([O-])=C/c1ccc([N+](=O)[O-])s1	4.55	11.3	0.27	18	17	0.31	–	-0.64	13.3	–	29.8	Activity (Leishmania amazonensis [2]): inactive; Activity (Peritoneal macrophage): inactive
C[C@]1(COc2ccc(N3CCC(Oc4ccc(OC(F)(F)F)cc4)CC3)cc2)Cn2cc([N+](=O)[O-])nc2O1 [DELAMANID]	0.0015	–	–	12.5	–	0.00012	–	–	–	–	–	–
C/[N+]([O-])=C/c1cccs1	–	> 100	–	–	–	–	–	–	> 100	–	> 100	–
CCCCCCCCCCCCCCCCOP(=O)([O-])OCC[N+](C)(C)C [MILTEFOSINE]	–	7.01	–	–	–	–	3.4	–	9.81	28	96.5	IC50 (Leishmania infantum [13]): 0.5 µM; selectivity ratio at 72 h [14]: 193
